Test results from ChEMBL document CHEMBL1134293, “Design of selective and soluble inhibitors of tumor necrosis factor-alpha converting enzyme (TACE)” (J Med Chem, 2001).
Converted amounts (≈) assume the structure as drawn.

Columns and labels:
[1] = target: Stromelysin-1 (Homo sapiens, UniProt P08254); experiment: Inhibition potency was determined by fluorescence-based peptide assay against matrix metalloprotease-3; parameters: species or system Escherichia coli
Summary of the method: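 Full-length active MMP-3 expressed in E. coli, refolded 1 h in 200 mM NaCl, 50 mM Tris, 5 mM CaCl2, 10 μM ZnSO4, 0.01% Brij 35, pH 7.6, used at 5 nM in the same buffer. Preincubated 20 min at room temperature with inhibitor across eleven 3-fold dilutions, then fluorogenic Dnp-Pro-Cha-Gly-Cys(Me)-His-Ala-Lys(Nma)-NH2 added; product read at ex 343/em 450 nm; IC50 (nM).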

[2] = target: Disintegrin and metalloproteinase domain-containing protein 17 (Homo sapiens, UniProt P78536); experiment: Inhibition of TACE using scintillation proximity assay (SPA)
Chain of Disintegrin and metalloproteinase domain-containing protein 17 (P78536 whole entry, the tested form may be a part): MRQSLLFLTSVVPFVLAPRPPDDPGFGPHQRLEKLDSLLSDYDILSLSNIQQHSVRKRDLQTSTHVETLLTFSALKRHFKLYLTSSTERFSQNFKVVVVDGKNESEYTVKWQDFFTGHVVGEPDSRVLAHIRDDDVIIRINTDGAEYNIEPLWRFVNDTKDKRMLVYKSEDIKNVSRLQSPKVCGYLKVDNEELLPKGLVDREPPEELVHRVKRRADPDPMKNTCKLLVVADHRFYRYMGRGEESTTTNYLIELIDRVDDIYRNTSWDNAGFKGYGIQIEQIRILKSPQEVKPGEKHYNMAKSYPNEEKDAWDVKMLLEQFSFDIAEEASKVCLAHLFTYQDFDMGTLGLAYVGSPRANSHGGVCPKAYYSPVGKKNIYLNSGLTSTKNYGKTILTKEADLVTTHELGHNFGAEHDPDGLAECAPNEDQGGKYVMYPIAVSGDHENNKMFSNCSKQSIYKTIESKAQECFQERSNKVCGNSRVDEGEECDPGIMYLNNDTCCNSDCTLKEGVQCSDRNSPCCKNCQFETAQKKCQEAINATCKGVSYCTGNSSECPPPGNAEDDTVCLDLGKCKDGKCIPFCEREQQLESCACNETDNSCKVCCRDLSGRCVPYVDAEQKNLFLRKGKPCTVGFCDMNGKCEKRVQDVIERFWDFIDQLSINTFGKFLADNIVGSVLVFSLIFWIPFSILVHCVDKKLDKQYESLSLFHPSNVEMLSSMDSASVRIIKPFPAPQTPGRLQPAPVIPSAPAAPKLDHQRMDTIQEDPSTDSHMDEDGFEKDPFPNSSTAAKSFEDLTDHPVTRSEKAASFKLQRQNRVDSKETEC

[3] = target: T1, Interstitial collagenase (Homo sapiens, UniProt P03956); experiment: Inhibition potency was determined by fluorescence-based peptide assay against matrix metalloprotease-1; parameters: species or system Escherichia coli
T1 sequence (P03956 whole entry): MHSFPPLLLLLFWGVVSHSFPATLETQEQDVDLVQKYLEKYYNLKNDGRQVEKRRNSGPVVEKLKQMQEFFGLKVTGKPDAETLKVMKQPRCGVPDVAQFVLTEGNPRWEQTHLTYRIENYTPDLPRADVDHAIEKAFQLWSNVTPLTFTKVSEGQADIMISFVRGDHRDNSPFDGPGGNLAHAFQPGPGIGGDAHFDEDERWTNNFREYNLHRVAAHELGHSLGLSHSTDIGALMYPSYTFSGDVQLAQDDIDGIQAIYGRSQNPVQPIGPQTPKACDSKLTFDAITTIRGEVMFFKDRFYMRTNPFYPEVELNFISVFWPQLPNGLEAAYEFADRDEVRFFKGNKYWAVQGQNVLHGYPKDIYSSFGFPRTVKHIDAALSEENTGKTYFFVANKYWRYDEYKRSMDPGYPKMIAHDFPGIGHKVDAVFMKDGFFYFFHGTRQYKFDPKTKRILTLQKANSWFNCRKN
Summary of the method: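 Recombinant MMP-1 catalytic domain expressed in E. coli, refolded 1 h in 200 mM NaCl, 50 mM Tris, 5 mM CaCl2, 10 μM ZnSO4, 0.01% Brij 35, pH 7.6, and assayed at 1.0 nM in the same buffer. Enzyme preincubated 20 min at room temperature with inhibitor (eleven-point 3-fold dilutions). Reaction started with fluorogenic Dnp-Pro-Cha-Gly-Cys(Me)-His-Ala-Lys(Nma)-NH2; ex 343/em 450 nm; IC50 (nM).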

[4] = target: Matrix metalloproteinase-9 (Homo sapiens, UniProt P14780); experiment: Inhibition potency was determined by fluorescence-based peptide assay against matrix metalloprotease-9
Chain of Matrix metalloproteinase-9 (P14780 whole entry, the tested form may be a part): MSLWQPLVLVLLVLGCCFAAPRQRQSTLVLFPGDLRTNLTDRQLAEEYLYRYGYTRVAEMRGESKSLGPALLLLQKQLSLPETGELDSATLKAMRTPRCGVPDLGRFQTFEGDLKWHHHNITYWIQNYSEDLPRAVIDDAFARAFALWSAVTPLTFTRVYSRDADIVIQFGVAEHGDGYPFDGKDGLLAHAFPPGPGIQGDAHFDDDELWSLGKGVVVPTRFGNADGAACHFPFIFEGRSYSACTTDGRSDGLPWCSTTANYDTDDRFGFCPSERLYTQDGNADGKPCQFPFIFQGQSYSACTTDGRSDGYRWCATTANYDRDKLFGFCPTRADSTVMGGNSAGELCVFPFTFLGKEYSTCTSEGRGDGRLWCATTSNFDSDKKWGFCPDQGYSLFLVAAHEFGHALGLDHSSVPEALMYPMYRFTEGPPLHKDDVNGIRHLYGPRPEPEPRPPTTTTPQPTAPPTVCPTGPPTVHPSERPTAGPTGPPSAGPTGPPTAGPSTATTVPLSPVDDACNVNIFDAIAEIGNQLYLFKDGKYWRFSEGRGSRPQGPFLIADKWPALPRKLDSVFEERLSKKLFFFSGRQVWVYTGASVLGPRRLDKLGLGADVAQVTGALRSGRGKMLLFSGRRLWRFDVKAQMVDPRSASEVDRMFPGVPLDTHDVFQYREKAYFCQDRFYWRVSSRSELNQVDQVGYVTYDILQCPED
Summary of the method: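 Catalytic domain of proMMP-9 purified from baculovirus-infected T. ni cell media, 0.1 nM in 200 mM NaCl, 50 mM Tris, 5 mM CaCl2, 10 μM ZnSO4, 0.01% Brij 35, pH 7.6. Preincubated with inhibitor 20 min at room temperature; fluorogenic Dnp-Pro-Cha-Gly-Cys(Me)-His-Ala-Lys(Nma)-NH2 added; fluorescence ex 343/em 450 nm; eleven-point 3-fold dilutions give IC50 (nM).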

[5] = tested on: Mus musculus; experiment: Inhibition of soluble TNF-alpha production in LPS-Stimulated mice by administration of 40 mg/kg compound per orally; format: functional; settings: route oral
Summary of the method: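 Female C3H/hen mice gavaged at 40 mg/kg (5 mL/kg, homogenized suspension in 0.5% HPMC/0.1% Tween 80) 10 min before ip LPS 0.2 mg/kg in PBS. Killed at 90 min; vena cava plasma TNF-α by ELISA. Percent inhibition vs vehicle group, n = 7 each, 2-sided t-test.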

[6] = tested on: Mus musculus; experiment: Inhibition of soluble TNF-alpha production in LPS-Stimulated mice by administration of 40 mg/kg compound subcutaneously; format: functional; settings: sc, route subcutaneous
Summary of the method: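 Female C3H/hen mice given 40 mg/kg sc (0.2 mL; DMSO stock into 0.9% NaCl/30% Trappsol HPB-20, final 1% DMSO) 10 min before ip LPS 0.2 mg/kg in PBS. Plasma from vena cava at 90 min, TNF-α by ELISA; percent inhibition vs vehicle controls, n = 7 per group, 2-sided t-test.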

[7] = Solubility in simulated gastric fluid; format: physicochemical; settings: read-out: S
[8] = species: Rattus norvegicus; experiment: Inhibition of TNF alpha production in rat Zymosan inflammation model; format: functional
Summary of the method: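 Male Lewis rats given single sc dose (50 mg/kg) as aqueous suspension in 5% EtOH, 5% propylene glycol, 10% Cremephore, 10% Molecusol (5 mL/kg), 10 min before intrapleural zymosan (0.5 mg in 0.25 mL H2O).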

Chain of Stromelysin-1 (P08254 whole entry): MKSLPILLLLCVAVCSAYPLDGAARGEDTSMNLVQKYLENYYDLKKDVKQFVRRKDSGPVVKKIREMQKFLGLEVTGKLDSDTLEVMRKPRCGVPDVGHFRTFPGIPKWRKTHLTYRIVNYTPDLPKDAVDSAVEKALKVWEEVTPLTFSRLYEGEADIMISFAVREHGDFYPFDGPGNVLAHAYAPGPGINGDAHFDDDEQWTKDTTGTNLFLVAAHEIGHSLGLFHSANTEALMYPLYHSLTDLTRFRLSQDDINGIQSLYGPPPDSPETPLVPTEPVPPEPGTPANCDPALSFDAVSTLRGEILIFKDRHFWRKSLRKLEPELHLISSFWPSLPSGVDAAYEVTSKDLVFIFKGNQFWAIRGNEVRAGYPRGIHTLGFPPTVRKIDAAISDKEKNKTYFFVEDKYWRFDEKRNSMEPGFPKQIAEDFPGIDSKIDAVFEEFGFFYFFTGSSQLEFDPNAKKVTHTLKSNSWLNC

For `CCC[C@@H]([C@@H](Cc1ccc(C)s1)C(=O)N[C@@H](CCC/N=C(/N)NS(=O)(=O)c1ccccn1)C(=O)Nc1nccs1)N(O)C=O`, the IC50 [1] was 218 nM, the IC50 [2] was 11 nM and the IC50 [3] was > 2700 nM. For the same compound, the IC50 [4] was 379 nM.

With `CCC[C@@H]([C@@H](CC(C)C)C(=O)N[C@@H](CCC/N=C(/N)NS(=O)(=O)c1ccccn1)C(=O)Nc1nccs1)N(O)C=O` the IC50 [1] was 84 nM, the inhibition in vivo at 40 mg/kg [5] was -28% and the IC50 [2] was 6 nM. It also gave an IC50 [3] of 76 nM and an IC50 [4] of 43 nM.

In the case of `N/C(=N/CCC[C@H](NC(=O)[C@H](CC1CCCCC1)[C@H](CCC(F)(F)F)N(O)C=O)C(=O)Nc1nccs1)N[N+](=O)[O-]`, the IC50 [1] is reported as 214 nM, the inhibition in vivo at 40 mg/kg [5] is reported as -24% and the inhibition in vivo at 40 mg/kg [6] is reported as 73%. For the same compound, the IC50 [2] was 5 nM, the IC50 [3] was 110 nM and the IC50 [4] was 49 nM. For the same compound, the solubility [7] was 54 µg/mL (≈ 88.7 µM).

`CC(C)C[C@@H](C(=O)N[C@H](C(=O)Nc1nccs1)[C@H](C)CC/N=C(/N)NS(C)(=O)=O)[C@H](C(C)C)N(O)C=O` gave an IC50 [1] of 49 nM, an inhibition in vivo at 40 mg/kg [5] of 7% and an IC50 [2] of 35 nM. It also gave an IC50 [3] of 8.1 nM and an IC50 [4] of 12 nM.

For `CCC[C@@H]([C@@H](Cc1ccc(C)s1)C(=O)N[C@@H](CCC/N=C(/N)N[N+](=O)[O-])C(=O)Nc1nccs1)N(O)C=O`, the IC50 [1] was 79 nM, the IC50 [3] was > 2500 nM and the IC50 [4] was 190 nM.

Work on `CC1CCC(C[C@@H](C(=O)N[C@@H](CCC/N=C(/N)N[N+](=O)[O-])C(=O)Nc2nccs2)[C@H](C(C)C)N(O)C=O)CC1` (stereo partly drawn) yielded an IC50 [1] of 76 nM, an inhibition in vivo at 40 mg/kg [5] of -6% and an inhibition in vivo at 40 mg/kg [6] of 71%. For the same compound, the IC50 [3] was 85 nM, the IC50 [4] was 35 nM and the solubility [7] was 210 µg/mL (≈ 369 µM).

Work on `CC(C)C[C@@H](C(=O)N[C@H](C(=O)Nc1nccs1)[C@H](C)CC/N=C(/N)N[N+](=O)[O-])[C@H](C)N(O)C=O` yielded an IC50 [1] of 273 nM, an inhibition in vivo at 40 mg/kg [5] of -2% and an IC50 [2] of 7 nM. For the same compound, the IC50 [3] was 38 nM, the IC50 [4] was 19 nM and the solubility [7] was > 850 µg/mL.

`CC(C)C[C@@H](C(=O)N[C@H](C(=O)Nc1nccs1)[C@H](C)CC/N=C(/N)NS(C)(=O)=O)[C@H](C)N(O)C=O` gave an IC50 [1] of 169 nM, an inhibition in vivo at 40 mg/kg [5] of -3% and an IC50 [2] of 12 nM. For the same compound, the IC50 [3] was 18 nM, the IC50 [4] was 8.5 nM and the solubility [7] was > 2130 µg/mL.

Work on `CC(C)C[C@@H](C(=O)N[C@@H](CCC/N=C(/N)NS(C)(=O)=O)C(=O)Nc1nccs1)[C@H](C(C)C)N(O)C=O` yielded an IC50 [1] of 62 nM, an IC50 [2] of 42 nM and an IC50 [3] of 21 nM. It also gave an IC50 [4] of 22 nM.

Compound `NC(=NCCC[C@H](NC(=O)[C@H](CC1CCCCC1)[C@H](C1CC1)N(O)C=O)C(=O)Nc1nccs1)N[N+](=O)[O-]` has an IC50 [1] of 1490 nM, an inhibition in vivo at 40 mg/kg [5] of -3% and an inhibition in vivo at 40 mg/kg [6] of 56%. It also gave an IC50 [2] of 22 nM, an IC50 [3] of 144 nM and an IC50 [4] of 602 nM. It also gave a solubility [7] of 920 µg/mL (≈ 1660 µM).

`CC1CCC(C[C@@H](C(=O)N[C@@H](CCCN=C(N)NS(=O)(=O)c2ccccn2)C(=O)Nc2nccs2)[C@H](C(C)C)N(O)C=O)CC1` (stereo partly drawn) gave an IC50 [1] of 115 nM, an inhibition in vivo at 40 mg/kg [5] of -9% and an IC50 [2] of 16 nM. The IC50 [3] was 96 nM and the IC50 [4] was 71 nM.

`CCC[C@@H]([C@@H](CC(C)C)C(=O)N[C@@H](CCCN=C(N)NS(C)(=O)=O)C(=O)Nc1nccs1)N(O)C=O` gave an IC50 [1] of 122 nM, an IC50 [2] of 7.9 nM and an IC50 [3] of 100 nM. The IC50 [4] was 51 nM and the solubility [7] was > 1130 µg/mL.

`CCC[C@@H]([C@@H](CC(C)C)C(=O)N[C@H](C(=O)Nc1nccs1)[C@H](C)CC/N=C(/N)N[N+](=O)[O-])N(O)C=O` showed an IC50 [1] of 47 nM, an inhibition in vivo at 40 mg/kg [5] of -10% and an IC50 [2] of 5 nM. The IC50 [3] was 24 nM and the IC50 [4] was 13 nM.

With `CC(C)C[C@@H](C(=O)N[C@H](C(=O)Nc1nccs1)[C@H](C)CC/N=C(/N)NS(C)(=O)=O)[C@H](CCC(F)(F)F)N(O)C=O` the IC50 [1] was 17 nM, the inhibition in vivo at 40 mg/kg [5] was -5% and the IC50 [2] was 8 nM. For the same compound, the IC50 [3] was 52 nM and the IC50 [4] was 22 nM.

In the case of `CCC[C@@H]([C@@H](CC1CCC(C)CC1)C(=O)N[C@@H](CCC/N=C(/N)N[N+](=O)[O-])C(=O)Nc1nccs1)N(O)C=O` (stereo partly drawn), the IC50 [1] is reported as 200 nM, the inhibition in vivo at 40 mg/kg [5] is reported as -19% and the inhibition in vivo at 40 mg/kg [6] is reported as 64%. It also gave an IC50 [2] of 9 nM, an IC50 [3] of 188 nM and an IC50 [4] of 115 nM. It also gave a solubility [7] of 160 µg/mL (≈ 281 µM).

Work on `CCC[C@@H]([C@@H](CC(C)C)C(=O)N[C@@H](CCC/N=C(/N)N[N+](=O)[O-])C(=O)Nc1nccs1)N(O)C=O` yielded an IC50 [1] of 31 nM, an Inhibition [8] of 30% and an inhibition in vivo at 40 mg/kg [5] of -29%. For the same compound, the inhibition in vivo at 40 mg/kg [6] was 96%, the IC50 [3] was 34 nM and the IC50 [4] was 13 nM. For the same compound, the solubility [7] was > 1600 µg/mL.

`CCC[C@@H]([C@@H](CC1CCC(C)CC1)C(=O)N[C@@H](CCCN=C(N)NS(=O)(=O)c1ccccn1)C(=O)Nc1nccs1)N(O)C=O` (stereo partly drawn) gave an IC50 [1] of 282 nM, an IC50 [2] of 6 nM and an IC50 [3] of 133 nM. For the same compound, the IC50 [4] was 143 nM and the solubility [7] was 160 µg/mL (≈ 241 µM).

For `CCC[C@@H]([C@@H](CC1CCCCC1)C(=O)N[C@@H](CCC/N=C(/N)N[N+](=O)[O-])C(=O)Nc1nccs1)N(O)C=O`, the IC50 [1] was 203 nM, the inhibition in vivo at 40 mg/kg [5] was -27% and the inhibition in vivo at 40 mg/kg [6] was 72%. For the same compound, the IC50 [2] was 8 nM, the IC50 [3] was 108 nM and the IC50 [4] was 55 nM. The solubility [7] was 330 µg/mL (≈ 595 µM).

Compound `CCC[C@@H]([C@@H](CC(C)C)C(=O)N[C@H](C(=O)Nc1nccs1)[C@H](C)CCN=C(N)NS(C)(=O)=O)N(O)C=O` has an IC50 [1] of 156 nM, an inhibition in vivo at 40 mg/kg [5] of 28% and an IC50 [2] of 6 nM. For the same compound, the IC50 [3] was 57 nM and the IC50 [4] was 48 nM.

In the case of `CC(C)C[C@@H](C(=O)N[C@@H](CCC/N=C(/N)N[N+](=O)[O-])C(=O)Nc1nccs1)[C@H](Cc1ccccc1)N(O)C=O`, the IC50 [1] is reported as 31 nM, the IC50 [3] is reported as 26 nM and the IC50 [4] is reported as 11 nM.

`CC1CCC(C[C@@H](C(=O)N[C@@H](CCCN=C(N)NS(C)(=O)=O)C(=O)Nc2nccs2)[C@H](C(C)C)N(O)C=O)CC1` (stereo partly drawn) showed an IC50 [1] of 155 nM, an inhibition in vivo at 40 mg/kg [5] of 32% and an IC50 [2] of 14 nM. The IC50 [3] was 122 nM, the IC50 [4] was 89 nM and the solubility [7] was 1400 µg/mL (≈ 2330 µM).
